Data on 11 molecules can be found in PMC7948434 (ACS Omega, 2021).

Positions of bridges follow the written chain, without caps; N, C: chain ends. Residues, ends and D or L forms follow the SMILES beside them. No end group written: not given here.

B1: N36 peptide derived from HIV-1 JR-FL gp41 (peptide)
chain: SGIVQQQNNLLRAIEAQQRMLQLTVWGIKQLQARVL
B2: fejerlectin (peptide)
peptide: RLCYMVLPCP
modifications: disulfide 3-9 (inferred)

For series [1], the system named is HIV-1SF162, HIV-1NL4-3, and HIV-1_81A and NL4-3. The experiment in a line: time-of-addition assay, results in words for the viruses together. The class given is cell-based. Conditions: AZT 45 nM, maraviroc 24 nM, AMD3100 50 nM. The method in brief:
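TZM-bl cells (5 × 10^5/mL) were infected with HIV-1NL4-3, HIV-1SF162 or HIV-1 81A/NL4-3 at 100 TCID50 at 37 °C. Test compound (added as 25 μM) or control was introduced at 0, 0.5, 1, 2, 4, 6, 8 or 24 h post-infection. Medium was replaced at 24 h, and supernatant p24 antigen was measured at 48 h. Mean ± SD, n = 3.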

The test system of series [2] is gp41. Conditions: cited from earlier work.
Series [3] has as its system HIV-1_81A and NL4-3. The settings on record: 1 81A and NL4-3, 48 h.
In series [4] the test system is HIV-1SF162. Conditions: 1SF162, 48 h.
Series [5] has as its system HIV-1JR-FL pseudotyped virus. The settings on record: 72 h.
Series [6] is described as follows: serum stability, HA activity after incubation in human serum. The class given is in vitro ADME. The settings on record: 3 h; method: human serum at 37 °C, read-out HA titer. The gist of the method: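 Test compound was held in human serum at 37 °C for 0–4 h before HA titration. Mouse erythrocytes were washed in Alsever's solution and used as a 2% (v/v) suspension in PBS pH 7.5. Twofold serial dilutions were made in V-bottom plates, with PBS as negative control. Titer is the reciprocal of the lowest concentration giving HA. Repeated at least three times.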

The subject of series [7] is HIV-1HXB2 pseudotyped virus. Conditions: 72 h.
Series [8] has as its system HIV-1NL4-3. Conditions: 1NL4-3, 48 h.
The test system of series [9] is TZM-bl cells. The experiment in a line: cytotoxicity in vitro. The class given is cell-based. Conditions: MTT, 48 h, 1 to 1000 μM, mean ± SD, n = 3. The gist of the method: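 TZM-bl cells, 2 × 10^4/well in DMEM with 10% FBS and 1% penicillin/streptomycin, were cultured 24 h, then exposed to the test compound (1–1000 μM) for 48 h. MTT (0.5 mg/mL) was applied for 4 h, and formazan was dissolved in DMSO and read at 570 nm. CC50 was computed from the dose series. Mean ± SD, n = 3.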

The test system of series [10] is HIV-1. The settings on record: cited from earlier work.
Series [11] deals with gp41 6-HB (N36 and C34 peptides). Put plainly: ELISA for inhibiting gp41 6-HB formation. The class given is biochemical, HIV-1. Conditions: read-out: IC50, gp41 6-HB formation; 2 μM N36, 2 μM C34, 37 °C, ELISA 450 nm; mean ± SD, n = 3. The gist of the method:
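2 μM N36 was preincubated with the test compound (5–50 μM) at 37 °C for 30 min, then with 2 μM C34 at 37 °C for another 30 min. The mixture went onto plates coated with 2 μg/mL rabbit anti-6-HB IgG. Detection used 1 μg/mL NC-1 mAb, biotin-anti-mouse IgG, streptavidin-HRP and TMB, stopped with 1 M H2SO4, read at A450. Mean ± SD, n = 3.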
(In general: An ELISA detects its analyte on a solid surface through an enzyme-linked reagent.)

Series [12] has as its target B2. Put plainly: SPR.
Series [13] concerns the target B1. Put plainly: ELISA.

In the case of `Cc1cn([C@H]2C[C@H](N=[N+]=[N-])[C@@H](CO)O2)c(=O)[nH]c1=O` [AZT, zidovudine], the “anti-HIV activity when added 8 h after infection” value (from here on “anti-HIV activity when added 8 h”) in series [1] is “still had high antiviral activity when added 8 h after infection”.
In the case of sifuvirtide, the “anti-HIV-1 activity by inhibiting 6-HB formation” value in series [2] was “potent anti-HIV-1 activity by inhibiting 6-HB formation”.
Turning to `CSCC[C@@H]1NC(=O)[C@H](Cc2ccc(O)cc2)NC(=O)[C@@H](NC(=O)[C@H](CC(C)C)NC(=O)[C@@H](N)CCCNC(=N)N)CSSC[C@@H](C(=O)N2CCC[C@H]2C(=O)O)NC(=O)[C@@H]2CCCN2C(=O)[C@H](CC(C)C)NC(=O)[C@H](C(C)C)NC1=O` [fejerlectin, RLCYMVLPCP] (H-RLCYMVLPCP-OH; disulfide 3-9), the half-inhibitory concentration (IC50) (as a rule, the concentration at which inhibition is half-maximal) in series [3] is 2800 ± 370 nM; in [4] it was 2170 ± 1030 nM; in [8], 1430 ± 340 nM. The concentration giving a half-maximal response (EC50) – broadly, the concentration giving half of the maximal effect – in series [5] worked out at 4200 ± 960 nM; in [7], 9630 ± 2300 nM. Also, the “stability of HA activity in human plasma” value in series [6] is “stable for 3 h in human plasma”. The CC50 (commonly the concentration that lowers cell viability or growth by half) in [9] worked out at 182490 ± 9350 nM.
As to `O=C(CCc1ccc(O)cc1)c1c(O)cc(O[C@@H]2O[C@H](CO)[C@@H](O)[C@H](O)[C@H]2O)cc1O` [trilobatin], in series [2], the “HIV-1 entry/fusion inhibition via gp41 NHR” value was “inhibited HIV-1 entry/fusion by binding the gp41 NHR region and blocking the formation of fusion-active 6-HB”.
maraviroc: the “anti-HIV activity when added 8 h” value in series [1] was “significantly decreased 8 h after infection”.
Take `c1cc(CN2CCCNCCNCCCNCC2)ccc1CN1CCCNCCNCCCNCC1` [AMD3100]: in series [1], the “anti-HIV activity when added 8 h” value was “significantly decreased 8 h after infection”.
Take caerin 1.1: in series [10], the “suppression of HIV proliferation” value is listed as “suppress HIV proliferation by direct inactivation”.
Turning to `COc1ccc(S(=O)(=O)O)cc1N=Nc1c(S(=O)(=O)O)cc2cc(Nc3nc(Nc4ccccc4)nc(Nc4cc(C)c(N=Nc5cc(S(=O)(=O)O)cc6cc(S(=O)(=O)O)cc(O)c56)cc4OC)n3)ccc2c1O` [ADS-J1], in [11], the IC50 amounted to 1530 ± 480 nM.
Regarding retrocyclin-1, the “protection of cells from HIV-1 infection” value in series [10] was “protect cells from HIV-1 infection by binding with high affinity to gp120, CD4, and galactosylceramide”.
For the molecule B1, the equilibrium dissociation constant (Kd) (usually the constant that tells how readily two partners part at equilibrium) in [12] was determined as 466000 nM.
In turn, B2 registered an IC50 in series [13] of 2610 nM.
